Data published in ChEMBL document CHEMBL4725444, “Brain Permeable Tafamidis Amide Analogs for Stabilizing TTR and Reducing APP Cleavage” (ACS Med Chem Lett, 2020).
The source made the active and inactive calls. The calls are words filed in the database; no cut-off is given here.

Assays:
[1] = Brain concentration in 5XFAD mouse at 50 mg/kg, po measured after 15 days by LC-MS/MS analysis; assay type: ADME, organism-based; conditions: time 15 day, read-out: Ct
Outline: (§1)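 Dosed via drinking water for 15 days (50 mg/kg) in 3-month-old 5xFAD mice, n = 3. Blood and brain tissue collected on day 15; parent amide and its hydrolysis product tafamidis quantified in plasma and brain extracts by LC-MS/MS.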

[2] = test system: N2a695; experiment: Increase in APP-CTF fragmentation in mouse N2a695 cells at 10 uM incubated for 6 hrs by Western blot analysis; assay type: functional, cell-based
Outline: (§2)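 N2a695 cells (4.0 × 10^5–4.5 × 10^5 cells/mL, 90–95% confluent) treated with 10 μM final compound for 6 h at 37 °C, 5% CO2. Lysates run on SDS-PAGE; membrane fixed with 0.25% glutaraldehyde in PBS, blocked in milk PBST, probed with RU369 (APP C-terminus antibody), HRP secondary, ECL detection; APP-CTF bands quantified versus DMSO control.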

[3] = Inhibition of gamma secretase in mouse N2a695 cells using Sb4 substrate incubated for 3 hrs by ELISA; conditions: N2a695, 3 h
[4] = test system: N2a695; experiment: Inhibition of amyloid beta aggregation in mouse N2a695 cells measured for 4 hrs by fluorescence correlation spectroscopic analysis; assay type: cell-based
[5] = test system: N2a695; experiment: Effect on TTR-induced amyloid beta aggregation inhibition in mouse N2a695 cells measured for 4 hrs by fluorescence correlation spectroscopic analysis; assay type: functional, cell-based
[6] = target: Transthyretin (Homo sapiens) (UniProt P02766); experiment: Stabilization of recombinant dual FLAG-tagged wild type TTR (unknown origin) in plasma blood at < 30 uM incubated for 48 hrs by ion exchange chromatographic method; assay type: cell-free; conditions: dose microM <30, time 48.0 hrs
[7] = test system: N2a695; experiment: Increase in APP fragmentation in mouse N2a695 cells at 10 uM incubated for 6 hrs by Western blot analysis; assay type: functional, cell-based; outline: as §2
[8] = Plasma concentration in 5XFAD mouse at 50 mg/kg, po measured after 15 days by LC-MS/MS analysis; assay type: ADME, organism-based; conditions: time 15 day; outline: as §1
[9] = test system: N2a695; experiment: Inhibition of amyloid beta 42 production in mouse N2a695 cells at 10 uM incubated for 6 hrs by ELISA relative to control; assay type: cell-based
Outline: (§3)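 Human APP695-expressing N2a695 cells (4.0 × 10^5–4.5 × 10^5 cells/mL, 90–95% confluent) given 10 μM final compound for 6 h at 37 °C, 5% CO2. Media assayed by human Aβ40/Aβ42 sandwich ELISA (Aβ40 media diluted 5–10×, Aβ42 undiluted); levels compared with DMSO vehicle. At least two experiments in duplicate or triplicate.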

[10] = test system: N2a695; experiment: Inhibition of amyloid beta 40 production in mouse N2a695 cells at 10 uM incubated for 6 hrs by ELISA relative to control; assay type: cell-based; outline: as §3
[11] = Cytotoxicity against mouse N2a695 cells assessed as reduction in cell viability at 10 uM incubated for 24 hrs by MTT assay; assay type: cell-based; conditions: n2a695, 24 h
Outline: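 N2a cells exposed to 10 μM compound for 24 h; viable cell number determined by MTT assay.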

[12] = Metabolic stability in human liver microsomes assessed as parent compound remaining at 1 uM measured after 0.5 hrs by LC-MS/MS analysis relative to control; assay type: ADME, Microsome; conditions: read-out: Stabilty
Outline: (§4)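 Compound at 1 or 10 μM incubated with mouse or human liver microsomes at 25 °C for 30 and 60 min; remaining parent quantified by LC-MS/MS.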

[13] = Metabolic stability in CD1 mouse liver microsomes assessed as parent compound remaining at 1 uM measured after 1 hr by LC-MS/MS analysis relative to control; assay type: ADME, Microsome; conditions: read-out: Stabilty; outline: as §4
[14] = Metabolic stability in human liver microsomes assessed as parent compound remaining at 1 uM measured after 1 hr by LC-MS/MS analysis relative to control; assay type: ADME, Microsome; conditions: read-out: Stabilty; outline: as §4
[15] = Metabolic stability in mouse liver microsomes assessed as parent compound remaining after 0.5 hrs by LC-MS/MS analysis relative to control; assay type: ADME, Microsome; conditions: read-out: Stabilty; outline: as §4
[16] = Metabolic stability in CD1 mouse liver microsomes assessed as parent compound remaining at 10 uM measured after 0.5 hrs by LC-MS/MS analysis relative to control; assay type: ADME, Microsome; conditions: read-out: Stabilty; outline: as §4
[17] = Metabolic stability in CD1 mouse liver microsomes assessed as parent compound remaining at 10 uM measured after 1 hr by LC-MS/MS analysis relative to control; assay type: ADME, Microsome; conditions: read-out: Stabilty; outline: as §4

Row | Compound | concentration at 360 h [1] [ng/g] | Activity [2] | IC50 [3] [µM] | inhibition [4] | Activity [5] | Activity [6] | Stability [6] | Activity [7] | concentration at 360 h [8] [nM] | inhibition [9] [%] | inhibition [10] [%] | Activity [11] | remaining at 0.5 h, 1 µM [12] [%] | remaining at 1 h, 1 µM [13] [%] | remaining at 1 h, 1 µM [14] [%] | remaining at 0.5 h, 1 µM [15] [%] | remaining at 0.5 h, 1 µM [16] [%] | remaining at 1 h, 1 µM [17] [%]
1 | O=C(O)c1ccc2nc(-c3cc(Cl)cc(Cl)c3)oc2c1 [TAFAMIDIS] | 223 | inactive | > 30 | inactive | inactive | Active | Stable | inactive | 5800 | – | – | – | – | – | – | – | – | –
2 | CN(C)CCNC(=O)c1ccc2nc(-c3ccc(C(F)(F)F)cc3)oc2c1 | – | Active | – | – | – | – | – | Active | – | 30 | 30 | – | – | – | – | – | – | –
3 | O=C(NC1CCNCC1)c1ccc2nc(-c3cc(Cl)cc(Cl)c3)oc2c1 | – | Active | – | – | – | – | – | Active | – | 30 | 30 | Toxic | – | – | – | – | – | –
4 | O=C(c1ccc2nc(-c3cc(Cl)cc(Cl)c3)oc2c1)N1CCNCC1 | 137 | Active | – | inactive | inactive | Active | – | Active | 80 | 30 | 30 | Non-Toxic | 75.4 | 2.3 | 70.3 | 15.1 | 26.7 | 1.2
5 | O=C(c1ccc2nc(-c3ccc(C(F)(F)F)cc3)oc2c1)N1CCNCC1 | – | Active | – | – | – | – | – | Active | – | 30 | 30 | Toxic | – | – | – | – | – | –
